Results published in ChEMBL document CHEMBL4177624, “Rationally designed hecogenin thiosemicarbazone analogs as novel MEK inhibitors for the control of breast malignancies” (Bioorg Med Chem, 2017).

Key:
Format in all cases: functional, cell-based
MCF7 = assay: Antiproliferative activity against human MCF7 cells after 72 hrs by MTT assay; details: MCF7, 72 h
Method in brief: (§1)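 Six human breast carcinoma lines of differing molecular and phenotypic character were each exposed to a range of concentrations for 72 h. Proliferation was read by MTT. Results are given as mean percent viability, with IC₅₀ ± SEM calculated per cell line.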

T47D = assay: Antiproliferative activity against human T47D cells after 72 hrs by MTT assay; method in brief: as §1
MDA-MB-231 = assay: Antiproliferative activity against human MDA-MB-231 cells after 72 hrs by MTT assay; details: MDA-MB-231, 72 h
Method in brief: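 MDA-MB-231 triple-negative breast cancer cells were exposed to a range of concentrations for 72 h. Proliferation was read by MTT. Results are given as mean percent viability versus concentration, with IC₅₀ ± SEM calculated from the curve.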

MDA-MB-468 = assay: Antiproliferative activity against human MDA-MB-468 cells after 72 hrs by MTT assay; details: MDA-MB-468, 72 h; method in brief: as §1
SK-BR-3 = assay: Antiproliferative activity against human SKBR3 cells after 72 hrs by MTT assay; details: SK-BR-3, 72 h; method in brief: as §1
BT-474 = assay: Antiproliferative activity against human BT474 cells after 72 hrs by MTT assay; details: BT-474, 72 h; method in brief: as §1

| Compound | IC50 (MCF7) [µM] | IC50 (T47D) [µM] | IC50 (MDA-MB-231) [µM] | IC50 (MDA-MB-468) [µM] | IC50 (SK-BR-3) [µM] | IC50 (BT-474) [µM] |
| --- | --- | --- | --- | --- | --- | --- |
| C[C@@H]1CC[C@@]2(OC1)O[C@H]1C[C@H]3[C@@H]4CC[C@H]5C[C@@H](O)CC[C@]5(C)[C@H]4C/C(=N\NC(=S)Nc4ccc(Oc5ccccc5)cc4)[C@]3(C)[C@H]1[C@@H]2C | 27 | > 40 | 28.1 | 30.8 | 29 | 31.2 |
| C[C@@H]1CC[C@@]2(OC1)O[C@H]1C[C@H]3[C@@H]4CC[C@H]5C[C@@H](O)CC[C@]5(C)[C@H]4C/C(=N\NC(=S)Nc4cc(C(F)(F)F)cc(C(F)(F)F)c4)[C@]3(C)[C@H]1[C@@H]2C | 8 | 11 | 7.3 | 8.2 | 8.6 | 10.8 |
| C[C@@H]1CC[C@@]2(OC1)O[C@H]1C[C@H]3[C@@H]4CC[C@H]5C[C@@H](O)CC[C@]5(C)[C@H]4C/C(=N\NC(=O)Nc4ccc(Cl)cc4)[C@]3(C)[C@H]1[C@@H]2C | 9.1 | 12 | 8.5 | 11.3 | 9 | 9.8 |
| C[C@@H]1CC[C@@]2(OC1)O[C@H]1C[C@H]3[C@@H]4CC[C@H]5C[C@@H](O)CC[C@]5(C)[C@H]4C/C(=N\NC(=S)Nc4c(Cl)cccc4Cl)[C@]3(C)[C@H]1[C@@H]2C | 6.4 | 10.4 | 6 | 7.3 | 9 | 6.9 |
| Cc1ccc(S(=O)(=O)NC(=O)N/N=C2\C[C@H]3[C@@H](CC[C@H]4C[C@@H](O)CC[C@@]43C)[C@@H]3C[C@@H]4O[C@]5(CC[C@@H](C)CO5)[C@@H](C)[C@@H]4[C@@]23C)cc1 | 29.3 | > 40 | 28 | 36.4 | 31 | > 40 |
| Cc1cccc(C)c1NC(=S)N/N=C1\C[C@H]2[C@@H](CC[C@H]3C[C@@H](O)CC[C@@]32C)[C@@H]2C[C@@H]3O[C@]4(CC[C@@H](C)CO4)[C@@H](C)[C@@H]3[C@@]12C | 2.5 | 4.2 | 2.3 | 2.8 | 2.9 | 3.2 |
| COc1ccc(NC(=S)N/N=C2\C[C@H]3[C@@H](CC[C@H]4C[C@@H](O)CC[C@@]43C)[C@@H]3C[C@@H]4O[C@]5(CC[C@@H](C)CO5)[C@@H](C)[C@@H]4[C@@]23C)cc1 | 10.1 | 14.2 | 9.5 | 11.2 | 11.5 | 10.9 |
| C[C@@H]1CC[C@@]2(OC1)O[C@H]1C[C@H]3[C@@H]4CC[C@H]5C[C@@H](OC(=O)c6ccccc6Cl)CC[C@]5(C)[C@H]4CC(=O)[C@]3(C)[C@H]1[C@@H]2C | > 40 | > 40 | > 40 | > 40 | > 40 | > 40 |
| C[C@@H]1CC[C@@]2(OC1)O[C@H]1C[C@H]3[C@@H]4CC[C@H]5C[C@@H](OC(=O)c6ccccc6)CC[C@]5(C)[C@H]4CC(=O)[C@]3(C)[C@H]1[C@@H]2C | 30.3 | 37.8 | 29.1 | 34.2 | 33.4 | 36.3 |
| C[C@@H]1CC[C@@]2(OC1)O[C@H]1C[C@H]3[C@@H]4CC[C@H]5C[C@@H](OC(=O)c6ccc([N+](=O)[O-])cc6)CC[C@]5(C)[C@H]4CC(=O)[C@]3(C)[C@H]1[C@@H]2C | 32.4 | > 40 | 25.3 | > 40 | 34.9 | > 40 |
| Cc1ccc(NC(=S)N/N=C2\C[C@H]3[C@@H](CC[C@H]4C[C@@H](O)CC[C@@]43C)[C@@H]3C[C@@H]4O[C@]5(CC[C@@H](C)CO5)[C@@H](C)[C@@H]4[C@@]23C)cc1 | 3.7 | 6.1 | 3.1 | 4 | 3.8 | 4.5 |
| C[C@@H]1CC[C@@]2(OC1)O[C@H]1C[C@H]3[C@@H]4CC[C@H]5C[C@@H](OC(=O)c6cccc(C(F)(F)F)c6)CC[C@]5(C)[C@H]4CC(=O)[C@]3(C)[C@H]1[C@@H]2C | > 40 | > 40 | > 40 | > 40 | > 40 | > 40 |
| CCc1ccccc1NC(=S)N/N=C1\C[C@H]2[C@@H](CC[C@H]3C[C@@H](O)CC[C@@]32C)[C@@H]2C[C@@H]3O[C@]4(CC[C@@H](C)CO4)[C@@H](C)[C@@H]3[C@@]12C | 5 | 8.8 | 3.8 | 5.8 | 4.7 | 8.3 |
| C[C@@H]1CC[C@@]2(OC1)O[C@H]1C[C@H]3[C@@H]4CC[C@H]5C[C@@H](O)CC[C@]5(C)[C@H]4C/C(=N\NC(=S)Nc4ccc(Cl)cc4Cl)[C@]3(C)[C@H]1[C@@H]2C | 7.9 | 9.5 | 7.5 | 8 | 8.8 | 9 |
| C[C@@H]1CC[C@@]2(OC1)O[C@H]1C[C@H]3[C@@H]4CC[C@H]5C[C@@H](O)CC[C@]5(C)[C@H]4C/C(=N\NC(=S)Nc4ccc(F)cc4)[C@]3(C)[C@H]1[C@@H]2C | 4 | 5.9 | 5 | 4.2 | 4.5 | 6.3 |
| C[C@@H]1CC[C@@]2(OC1)O[C@H]1C[C@H]3[C@@H]4CC[C@H]5C[C@@H](O)CC[C@]5(C)[C@H]4C/C(=N\NC(=S)Nc4ccc([N+](=O)[O-])cc4)[C@]3(C)[C@H]1[C@@H]2C | 7.5 | 11.5 | 7.3 | 8 | 7.9 | 10.3 |
| C[C@@H]1CC[C@@]2(OC1)O[C@H]1C[C@H]3[C@@H]4CC[C@H]5C[C@@H](O)CC[C@]5(C)[C@H]4C/C(=N\NC(=S)Nc4ccccc4)[C@]3(C)[C@H]1[C@@H]2C | 8 | 10.3 | 7.8 | 8.4 | 9.1 | 9.3 |
| C[C@@H]1CC[C@@]2(OC1)O[C@H]1C[C@H]3[C@@H]4CC[C@H]5C[C@@H](O)CC[C@]5(C)[C@H]4C/C(=N\NC(=S)Nc4ccc(Cl)cc4)[C@]3(C)[C@H]1[C@@H]2C | 12 | 15.1 | 11.5 | 12.8 | 14.8 | 11.8 |
| C[C@@H]1CC[C@@]2(OC1)O[C@H]1C[C@H]3[C@@H]4CC[C@H]5C[C@@H](O)CC[C@]5(C)[C@H]4C/C(=N\NC(=O)Nc4cccc(C(F)(F)F)c4)[C@]3(C)[C@H]1[C@@H]2C | 13.8 | 20.9 | 14 | 15.3 | 15.7 | 19.2 |
